From PubChem
Rows were chosen to be rich in hits. Some 1.7% of all compounds tested hit in one or more screens of this group.
Rpn11 inh: blocks the human proteasome subunit Rpn11; human 26S proteasome, Ub4-pepOG fluorescence polarization; 20S core pre-blocked with epoxomicin; actives 0.59% (n = 360,000); O00487; inhibition, % at 20 µM; AID 588493;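 active = inhibition at 20 µM, scaled to each plate's controls, above about 33%, limit read from the data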
IDE cell activ: IDE (human) activation, cell-based. actives 0.073% (n = 340,000). HEK cells, FAbeta-B cleavage, fluorescence polarization; 0% vehicle, 100% cell-free pure enzyme wells. activation, % at 5.96 µM. AID 493087;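 active = activation above the mean of all tested compounds plus 3 SD, set per screening campaign, cut at about 17% in these data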
IDE inh: inhibits human insulin-degrading enzyme in HEK cells. P14735. FAbetaB cleavage, fluorescence polarization. inhibition, % at 5.59 µM. actives 0.41% (n = 320,000). AID 434962;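 active = percent inhibition above the average of all tested compounds plus 3 SD, set per screening campaign, cut at about 16% in these data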;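 note: IDE supplied by intact live HEK cells; FP after avidin binding of uncleaved biotin substrate so inhibition keeps polarization high; 0% = DMSO wells and 100% = 60 µM reference IDE inhibitor Ii1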
HNF4A DNA FP: change in binding of human HNF4 alpha to DNA. P41235. actives 0.3% (n = 360,000). HNF4a-FITC DNA binding, fluorescence polarization, 1 h. activity change, % at 10 µM; in the data active = activity change above about 30%, passing the limit was not always enough
TPT1 inh: inhibitors of Candida albicans tRNA 2'-phosphotransferase TPT1. recombinant caTPT1, FP RNA substrate dephosphorylation. inhibition, % at 5 µM. actives 0.81% (n = 300,000);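 active = inhibition above the mean of all tested compounds plus 3 SD, set per screening campaign, cut at about 24% in these data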;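 note: plate controls were DMSO alone for no effect and ferristatin control at 100 nM for full effect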
CSN deneddyl inh: blocks human CSN-mediated cullin deneddylation; inhibition, % at 12.5 µM; Purified CSN, SCF-Nedd8-OG deneddylation, fluorescence polarization; AID 651999; actives 0.38% (n = 360,000); Q92905;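 active = pattern-corrected inhibition above about 35%, with an unprinted fluorescence ratio check between 0.5 and 1.5, limit read from the data, passing the limit was not always enough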;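 note: 0% = enzyme with substrate and 100% = substrate without enzyme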
Target sequence (Q92905 whole entry, looked up, one chain of several): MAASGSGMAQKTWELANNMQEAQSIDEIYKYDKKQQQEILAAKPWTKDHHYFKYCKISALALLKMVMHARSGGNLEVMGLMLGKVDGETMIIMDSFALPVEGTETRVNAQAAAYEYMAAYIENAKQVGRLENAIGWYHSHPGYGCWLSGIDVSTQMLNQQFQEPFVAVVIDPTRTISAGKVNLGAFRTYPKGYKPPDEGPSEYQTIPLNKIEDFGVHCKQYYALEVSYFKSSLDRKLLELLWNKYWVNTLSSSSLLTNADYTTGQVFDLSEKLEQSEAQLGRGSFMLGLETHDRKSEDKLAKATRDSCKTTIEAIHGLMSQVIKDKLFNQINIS
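test system = HEK293T-derived human Csn5 enzyme | amount = 0.24 nM Csn5 enzyme, final concentration | medium = Tris/NaCl/DTT buffer, pH 7.5 | schedule = 90 min reaction at room temperature | signal = FP | evaluation = inhibition of Csn5 cleavage, % | compound dosing = single dose of 12.5 µM compound with 0.25% DMSO | probe or stimulus = 10 nM SCFSkp2-Nedd8OG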
TPT1 inh confirm: TPT1 (C. albicans) inhibition, confirmation; recombinant caTPT1, fluorescence polarization, RNase T1 coupled; AID 2149; inhibition, % at 5 µM; actives 74% (n = 2,400); shares compounds with TPT1 inh;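 active = inhibition above the primary screen limit, the mean inhibition of all tested compounds plus 3 SD, cut at about 25% in these data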
RNase T1 inh: blocks Aspergillus oryzae RNase T1, a TPT1 counter-screen; actives 83% (n = 2,400); shares compounds with TPT1 inh; RNase T1 cleavage, fluorescence polarization, 1536-well; inhibition, % at 5 µM;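 active = inhibition above the solvent-only control well mean plus 3 SD, limit set per screening run, cut at about 23% in these data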;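 note: plate controls were DMSO wells with enzyme for no effect and wells without RNase T1 for full effect; inhibitors block cleavage so intact labeled substrate keeps polarization high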
Target sequence (P00651 whole entry, looked up): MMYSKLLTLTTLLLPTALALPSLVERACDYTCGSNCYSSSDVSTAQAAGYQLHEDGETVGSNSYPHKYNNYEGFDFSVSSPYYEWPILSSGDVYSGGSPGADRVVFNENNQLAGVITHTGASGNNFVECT
The depositor's hits bear a star; nt = not tested or not shown.

SMILES	Rpn11 inh	IDE cell activ	IDE inh	HNF4A DNA FP	TPT1 inh	CSN deneddyl inh	TPT1 inh confirm	RNase T1 inh
O=C(O)[C@@H]1CCCN1S(=O)(=O)c1cccc2cccnc12	0	7	7	-4	-4	-4	nt	nt
CCOC(=O)C1CCCN(C2=NC(=O)/C(=C/c3ccc(OC)cc3)S2)C1 (stereo not given)	0	4	2	2	3	-4	nt	nt
CN(C(=O)COC(=O)c1ccccc1SCC(=O)N1CCCC1)C1(C#N)CCCCC1	5	0	3	7	nt	4	nt	nt
Cc1cccc(N/C=C/c2onc(C)c2[N+](=O)[O-])c1	13	7	2	3	62*	1	64*	73*
O=C(C[n+]1ccccc1)c1ccc(-c2ccccc2)cc1	6	-9	7	4	40*	-2	4	9
COc1cc(NC(=O)c2csc(-c3ccncc3)n2)cc(C(=O)Nc2cccc(C(F)(F)F)c2)c1	2	2	2	3	-1	2	nt	nt
Cc1ccc(C(=O)Nc2cccc(C(=O)N3CCOCC3)c2)cc1Cl	1	-4	3	4	-2	-10	nt	nt
COc1ccccc1N1C(=O)C2C(C(=O)c3ccccc3)=NN(c3ccc(C)cc3)C2C1=O (stereo not given)	-62	nt	9	-23	51*	6	65*	73*
CCCCCCCCN1C(=O)[C@H](CC(=O)N2CCCCC2)C[C@@]2(C(=O)OC)CC(C)(C)CC=C12	nt	nt	nt	4	nt	1	nt	nt
Cc1ccc(N=Nc2[nH]c3ccccc3c2O)cc1	-25	-3	15	7	24*	8	-8	3
O=C(C[n+]1ccc2ccccc2c1)c1cccc2ccccc12	3	5	4	-4	-2	4	nt	nt
CC1Cc2ccccc2N1C(=O)CN(C)CC(=O)Nc1ccc(F)cc1 (stereo not given)	1	2	-1	-2	nt	0	nt	nt
Cc1ccc(C(=O)/C=C/c2cn(CC(O)CN3CCOCC3)c3ccccc23)cc1 (stereo not given)	nt	1	12	25	47*	14	46*	57*
Cc1ccc(/C=C2\C(=O)ON=C2c2ccccc2)o1	-2	nt	-2	0	-2	-9	nt	nt
CC(C(=O)c1ccc(Br)cc1)[n+]1cccc2ccccc21 (stereo not given)	nt	-1	5	3	37*	9	18	26*
COc1ccc(OCc2nn3c(-c4ccco4)nnc3s2)cc1	-3	-1	3	-2	1	-1	nt	nt
Cn1cccc1CC(=O)N/N=C\c1c2ccccc2cc2ccccc12	11	2	-4	9	-7	7	nt	nt
COC(=O)c1c(-c2ccccc2Cl)noc1/C=C/N(C)C	6	-12	2	1	131*	-1	28*	35*
O=C(CC(C(=O)O)c1ccccc1)Nc1cccc2ccccc12 (stereo not given)	0	3	8	2	30*	-12	5	8
COc1cc(/C=C(\C#N)C(=O)Nc2ccccc2F)ccc1OCCN1CCOCC1	0	4	6	-1	2	-1	nt	nt
CCOc1ccc(NC(=O)c2ccc(NC(=O)CSc3nc4ccccc4c(=O)[nH]3)cc2)cc1	3	0	2	-2	53*	5	0	2
COc1cccc(C(c2nnnn2C(C)(C)C)N2CCN(C/C=C/c3ccccc3)CC2)c1OC (stereo not given)	2	nt	nt	-4	nt	-1	nt	nt
COc1ccc(Nc2ccc(S(=O)(=O)N3CCCCC3)cc2[N+](=O)[O-])cc1	-3	8	-6	-4	67*	-2	6	9
COC(=O)c1c(-c2ccc3ccccc3c2)csc1NC(=O)Cc1ccc(OC)c(OC)c1	nt	0	-2	35	39*	5	63*	70*
Cc1ccc(C2=NOC(=O)/C2=C\c2ccc(C)o2)cc1	10	-6	1	1	40*	11	10	15
C#Cc1ccc([C@H]2C=C(C(=O)NCc3ccccc3)O[C@@H](OCc3ccc(CO)cc3)C2)cc1	27	1	-3	8	2	1	nt	nt
